Residue numbers refer to the chain shown, from its start.
Legend:
MRGPRX2 mutants [1] = biological target: T1, MRGPRX2 mutants (Homo sapiens, UniProt Q96LB1, I135A); assay: BRET2 Gq activation, MRGPRX2 mutants; assay type: cell-based; settings: MRGPRX2 I135(ICL2)A
T1 sequence (Q96LB1 1-330 I135A): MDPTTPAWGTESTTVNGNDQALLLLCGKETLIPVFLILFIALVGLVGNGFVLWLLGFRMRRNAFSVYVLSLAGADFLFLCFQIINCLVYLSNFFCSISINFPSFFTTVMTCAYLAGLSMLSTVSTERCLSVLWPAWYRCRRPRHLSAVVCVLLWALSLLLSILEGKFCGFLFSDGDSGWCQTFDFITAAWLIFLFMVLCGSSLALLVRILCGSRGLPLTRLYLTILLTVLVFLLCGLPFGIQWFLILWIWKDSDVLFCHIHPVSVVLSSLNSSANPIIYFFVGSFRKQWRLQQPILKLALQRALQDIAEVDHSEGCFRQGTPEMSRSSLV

MRGPRX2 mutants [2] = assay: BRET2 Gq activation, MRGPRX2 mutants; assay type: cell-based, human
MRGPRX2 mutants [3] = biological target: T1, MRGPRX2 mutants; assay: BRET2 Gi1 activation, MRGPRX2 mutants; assay type: cell-based; settings: MRGPRX2 I135(ICL2)A
MRGPRX2 mutants [4] = assay: BRET2 Gi1 activation, MRGPRX2 mutants; assay type: cell-based, human; settings: MRGPRX2 R214A, L216A
MRGPRX4 [5] = biological target: MRGPRX4 (Homo sapiens, UniProt Q96LA9); assay: FLIPR Ca2+ assay, agonist mode, MRGPRX4 stable cells; assay type: cell-based; settings: read-out: EC50, MRGPRX4 agonist
Chain of MRGPRX4 (Homo sapiens, UniProt Q96LA9) (Q96LA9 whole entry): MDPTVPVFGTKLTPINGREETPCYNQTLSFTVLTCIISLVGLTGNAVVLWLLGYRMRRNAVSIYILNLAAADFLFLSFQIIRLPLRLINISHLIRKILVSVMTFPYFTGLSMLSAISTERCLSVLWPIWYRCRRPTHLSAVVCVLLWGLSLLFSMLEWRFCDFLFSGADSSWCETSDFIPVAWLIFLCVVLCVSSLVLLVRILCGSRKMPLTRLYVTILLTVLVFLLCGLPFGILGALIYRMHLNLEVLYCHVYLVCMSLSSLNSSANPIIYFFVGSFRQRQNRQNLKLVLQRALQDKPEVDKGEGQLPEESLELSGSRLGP

[6] = system: Kir6.2/SUR1 potassium channel; assay: Whole-cell electrophysiology, Kir6.2/SUR1 current inhibition in HEK293 cells; assay type: cell-based, human
320 GPCRs = assay: PRESTO-Tango GPCRome screening; assay type: cell-based; settings: 3 μM
Procedure, shortened: (§1)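 HTLA cells in DMEM + 1% dialyzed FBS were PEI-transfected in-plate with PRESTO-Tango receptor DNA (17 ng/well). After overnight culture, test compound at 3 μM final was added for 18–20 h without medium change. Luminescence read 20 min after Bright-Glo. Assay control: D2 receptor with 0.1 mM quinpirole. Output is fold over basal RLU (n=4 technical replicates); receptors exceeding 3-fold basal were repeated as full dose–response.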

MRGPRX1 = MRGPRX1 (Homo sapiens, UniProt Q96LB2); assay: PRESTO-Tango single-point and concentration-response assay at MRGPRX1; assay type: cell-based
Chain of MRGPRX1 (Q96LB2 whole entry): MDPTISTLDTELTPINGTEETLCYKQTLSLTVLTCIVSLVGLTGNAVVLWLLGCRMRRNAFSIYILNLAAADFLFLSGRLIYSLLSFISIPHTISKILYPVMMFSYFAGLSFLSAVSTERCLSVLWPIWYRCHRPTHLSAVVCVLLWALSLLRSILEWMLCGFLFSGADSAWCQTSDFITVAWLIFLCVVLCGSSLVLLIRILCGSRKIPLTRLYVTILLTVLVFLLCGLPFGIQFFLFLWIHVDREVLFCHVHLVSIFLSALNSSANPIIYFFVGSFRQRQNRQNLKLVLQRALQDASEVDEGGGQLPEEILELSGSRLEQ
Procedure, shortened: as §1

MRGPRX4 mutants [7] = biological target: MRGPRX4 mutants (Homo sapiens, UniProt Q96LA9, Y130A); assay: BRET2 Gq activation, MRGPRX4 mutants; assay type: cell-based; settings: MRGPRX4 Y130(ICL2)A
Chain of MRGPRX4 mutants (Homo sapiens, UniProt Q96LA9, Y130A) (Q96LA9 whole entry Y130A): as the sequence (Q96LA9 whole entry) above, with Y130A counted along it

MRGPRX4 mutants [8] = assay: BRET2 Gq activation, MRGPRX4 mutants; assay type: cell-based, human; settings: MRGPRX4 pocket mutants
MRGPRX4 Leu83Ser = MRGPRX4 Leu83Ser (Homo sapiens, UniProt Q96LA9, L83S); assay: Agonist potency at MRGPRX4 Leu83Ser variant; assay type: cell-based
Chain of MRGPRX4 Leu83Ser (Q96LA9 whole entry L83S): as the sequence (Q96LA9 whole entry) above, with L83S counted along it

MRGPRX4 [9] = settings: previously identified; cited from earlier work
MRGPRX2 mutants [10] = biological target: T2, MRGPRX2 mutants (Homo sapiens, UniProt Q96LB1, F170A); assay: BRET2 Gq activation, MRGPRX2 mutants; assay type: cell-based; settings: MRGPRX2 F170(ECL2)A
T2 sequence (Q96LB1 1-330 F170A): T1 sequence (Q96LB1 1-330 I135A) with A135I, F170A

MRGPRX2 mutants [11] = biological target: T3, MRGPRX2 mutants (Homo sapiens, UniProt Q96LB1, W243A); assay: BRET2 Gq activation, MRGPRX2 mutants; assay type: cell-based; settings: MRGPRX2 W243A
T3 sequence (Q96LB1 1-330 W243A): T1 sequence (Q96LB1 1-330 I135A) with A135I, W243A

## CN(C)[C@@H]1CCN(c2cc(-c3ccccc3)nc3ccnn23)C1 [(R)-ZINC-3573]
MRGPRX2 mutants [1]
  effect of I135A mutation on stimulated Gq activation: greatly reduced
MRGPRX2 mutants [2]; MRGPRX2 D184A, E164A
  effect of D184A and E164A substitutions on agonist stimulated Gq activation: impaired the efficacy
MRGPRX2 mutants [2]; MRGPRX2 pocket alanine mutants
  effect of most alanine mutations in the (R)-ZINC-3573 pocket: greatly reduced the efficacy
MRGPRX2 mutants [3]
  effect of I135A mutation on stimulated Gi1 activation: attenuate
MRGPRX2 mutants [4]
  effect of ICL3 mutations R214A and L216A on stimulated Gi1 activation: impairs

## C[C@]12CC3CC(C(=O)N[C@H](Cc4ccccc4)C(=O)O)(C1)C[C@@](C)(C3)C2 [MS47134]
MRGPRX4 [5]
  EC50: 150 nM
[6]
  selectivity over Kir6.2/SUR1 channel compared to nateglinide: higher selectivity
[6]; MRGPRX4 FLIPR vs Kir6.2/SUR1 current inhibition
  improved selectivity for MRGPRX4 over the Kir6.2/SUR1 potassium channel: 47 fold
320 GPCRs
  off-target agonist or antagonist activity across GPCRome: activity only at MRGPRX4 and MRGPRX1
MRGPRX1; full dose-response repeat
  activity against MRGPRX1 in concentration-response assay: not replicated
MRGPRX1; single-point assay, 3 μM
  activity at MRGPRX1, fold of basal levels of relative luminescence units: more than 3 fold
MRGPRX4 mutants [7]
  effect of Y130A mutation on agonist potency: reduced the agonist potency
MRGPRX4 mutants [8]
  effect of most mutations surrounding MS47134 on potency: greatly affected its potency
MRGPRX4 Leu83Ser
  effect of Leu83Ser mutation on agonist potency: greatly attenuated the potency

## CC(C)[C@H]1CC[C@H](C(=O)N[C@H](Cc2ccccc2)C(=O)O)CC1 [nateglinide]
MRGPRX4 Leu83Ser
  effect of Leu83Ser mutation on agonist potency: greatly attenuated the potency
MRGPRX4 [9]
  MRGPRX4 agonist potency: low micromolar agonist

## cortistatin-14 (PCKNFFWKTFSSCK)
MRGPRX2 mutants [10]
  effect of F170A mutation on agonist stimulated Gq activation: reduced the potency
MRGPRX2 mutants [1]
  effect of I135A mutation on stimulated Gq activation: greatly reduced
MRGPRX2 mutants [11]
  effect of W243A mutation on agonist stimulated Gq activation: abolished the activity
MRGPRX2 mutants [3]
  effect of I135A mutation on stimulated Gi1 activation: attenuate
MRGPRX2 mutants [4]
  effect of ICL3 mutations R214A and L216A on stimulated Gi1 activation: impairs

— publication PMC9150435 (Nature, 2021)
